Converted amounts (≈) assume the structure as drawn.

Data set [1] can be described thus: Inhibition of His tagged Escherichia coli ATCC 25922 DNA gyrase A expressed in Escherichia coli BL21 (DE3) pLysS cells assessed as reduction in enzyme-mediated supercoiling of relaxed plasmid DNA pNO1 after 30 mins in presence of biotinylated TFO1 by fluorescence assay.
Data set [2] has as its system Escherichia coli. Briefly: Bactericidal activity against wild type Escherichia coli ATCC 25922 assessed as reduction of bacterial load after 24 hrs by time kill assay. The class given is functional, organism-based.
The test system of data set [3] is Acinetobacter baumannii. Briefly: Bactericidal activity against wild type Acinetobacter baumannii ATCC BAA-747 assessed as reduction of bacterial load after 24 hrs by time kill assay. The class given is functional, organism-based.
The test system of data set [4] is Escherichia coli. Briefly: Antibacterial activity against multidrug resistant Escherichia coli by broth microdilution method. The class given is functional. Particulars: Escherichia coli. An outline of the steps:
(§1)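 MICs were determined by CLSI broth methods, except that organisms were grown in brain–heart–infusion medium. The panel comprised wild-type and resistant E. coli and A. baumannii strains, including 12 strains whose details are given by reference.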

In data set [5] the test system is Acinetobacter baumannii. Briefly: Antibacterial activity against fluoroquinolone resistant Acinetobacter baumannii isolate MMX2240 by CLSI M100-S17 protocol based method. In kind it is functional.
Data set [6] concerns Escherichia coli. Briefly: Antibacterial activity against beta-lactam resistant Escherichia coli by broth microdilution method. In kind it is functional. Particulars: Escherichia coli. In outline:
as §1

Data set [7] deals with Escherichia coli. Briefly: Antibacterial activity against Escherichia coli SKM11 by CLSI M100-S17 protocol based method. In kind it is functional.
Data set [8] relates to Acinetobacter baumannii. Briefly: Antibacterial activity against wild type Acinetobacter baumannii ATCC BAA-747 by CLSI M100-S17 protocol based method. The class given is functional.
In data set [9] the test system is Escherichia coli. Briefly: Antibacterial activity against Escherichia coli infected in cyclophosphamide treated neutropenic CD1 mouse septicemia model assessed as mouse survival at 20 mg/kg, iv dosed at 1 hr post infection followed by redosing at 5 hrs post infection measured at 96 hrs post infection relative to control. In kind it is functional. In outline:
(§2)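 Female CD-1 mice were made neutropenic with cyclophosphamide ip, 150 mg/kg on day −4 and 100 mg/kg on day −1. […] Compound was given iv in 3% DMSO/saline at 1 and 5 h postinfection, n = 6 per group. Percent survival was scored at 96 h postinfection.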

For data set [10], the system named is Escherichia coli. Briefly: Antibacterial activity against fluoroquinolone resistant Escherichia coli SKM18 by CLSI M100-S17 protocol based method. The class given is functional.
Data set [11] relates to Acinetobacter baumannii. Briefly: Antibacterial activity against carbapenem resistant Acinetobacter baumannii by broth microdilution method. Particulars: Acinetobacter baumannii. The class given is functional. In outline: as §1
In data set [12] the test system is Escherichia coli. Briefly: Antibacterial activity against wild type Escherichia coli ATCC 25922 in presence of HSA by CLSI M100-S17 protocol based method. In kind it is functional.
For data set [13], the system named is Escherichia coli. Briefly: Antibacterial activity against wild type Escherichia coli ATCC 25922 by CLSI M100-S17 protocol based method. In kind it is functional.
The subject of data set [14] is Escherichia coli. Briefly: Antibacterial activity against wild type Escherichia coli 1609 by CLSI M100-S17 protocol based method. In kind it is functional.
Data set [15] has as its system Escherichia coli. Briefly: Antibacterial activity against wild type Escherichia coli by broth microdilution method. In kind it is functional. In outline: as §1
Data set [16] has as its system Escherichia coli. Briefly: Antibacterial activity against quinolone resistant Escherichia coli by broth microdilution method. The class given is functional. The following applies: Escherichia coli. An outline of the steps: as §1
Data set [17] relates to Klebsiella pneumoniae. Briefly: Antibacterial activity against wild type Klebsiella pneumoniae ATCC 35657 by CLSI M100-S17 protocol based method. In kind it is functional.
In data set [18] the test system is Acinetobacter baumannii. Briefly: Antibacterial activity against quinolone resistant Acinetobacter baumannii by broth microdilution method. In kind it is functional. Particulars: Acinetobacter baumannii. In outline: as §1
For data set [19], the system named is Escherichia coli. Briefly: Antibacterial activity against quinolone resistance Escherichia coli isolate ELZ4251 harboring gyrA/parC mutant by CLSI M100-S17 protocol based method. The class given is functional.
The subject of data set [20] is Acinetobacter baumannii. Briefly: Antibacterial activity against beta-lactam resistant Acinetobacter baumannii by broth microdilution method. The class given is functional. The following applies: Acinetobacter baumannii. In outline:
as §1

Data set [21] has as its system Acinetobacter baumannii. Briefly: Antibacterial activity against aminoglycoside resistant Acinetobacter baumannii by broth microdilution method. In kind it is functional. The following applies: Acinetobacter baumannii. An outline of the steps: as §1
For data set [22], the target named is DNA gyrase subunit A (Escherichia coli K-12, UniProt P0AES4). Briefly: Inhibition of His tagged Escherichia coli ATCC 25922 DNA gyrase A SD-LY mutant expressed in Escherichia coli BL21 (DE3) pLysS cells assessed as reduction in enzyme-mediated supercoiling of relaxed plasmid DNA pNO1 after 30 mins in presence of biotinylated TFO1 by fluorescence assay.
Sequence of DNA gyrase subunit A (P0AES4 2-875 limits assumed): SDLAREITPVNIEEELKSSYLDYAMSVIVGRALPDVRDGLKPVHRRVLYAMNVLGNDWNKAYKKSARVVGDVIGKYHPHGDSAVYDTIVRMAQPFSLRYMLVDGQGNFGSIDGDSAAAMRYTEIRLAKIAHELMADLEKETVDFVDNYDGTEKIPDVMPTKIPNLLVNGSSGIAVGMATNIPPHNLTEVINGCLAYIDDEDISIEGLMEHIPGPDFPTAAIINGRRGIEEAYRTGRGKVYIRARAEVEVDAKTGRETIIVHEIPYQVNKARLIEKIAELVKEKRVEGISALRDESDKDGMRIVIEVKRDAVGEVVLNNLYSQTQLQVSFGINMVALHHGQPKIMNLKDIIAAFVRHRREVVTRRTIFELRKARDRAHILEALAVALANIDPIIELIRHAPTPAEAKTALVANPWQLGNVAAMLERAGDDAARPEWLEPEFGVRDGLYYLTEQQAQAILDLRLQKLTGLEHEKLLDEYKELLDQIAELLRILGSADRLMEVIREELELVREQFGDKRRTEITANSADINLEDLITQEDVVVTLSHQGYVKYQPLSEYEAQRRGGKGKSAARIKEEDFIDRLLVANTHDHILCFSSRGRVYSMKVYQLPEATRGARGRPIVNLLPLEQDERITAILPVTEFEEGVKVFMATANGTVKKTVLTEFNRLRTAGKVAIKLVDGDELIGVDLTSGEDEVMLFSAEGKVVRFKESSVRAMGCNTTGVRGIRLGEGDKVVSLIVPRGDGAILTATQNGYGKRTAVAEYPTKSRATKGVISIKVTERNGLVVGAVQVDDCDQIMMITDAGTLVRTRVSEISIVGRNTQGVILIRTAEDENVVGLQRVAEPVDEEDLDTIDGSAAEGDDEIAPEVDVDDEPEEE
The subject of data set [23] is Escherichia coli. Briefly: Antibacterial activity against aminoglycoside resistant Escherichia coli by broth microdilution method. The following applies: Escherichia coli. In kind it is functional. An outline of the steps:
as §1

Data set [24] relates to Acinetobacter baumannii. Briefly: Antibacterial activity against wild type Acinetobacter baumannii by broth microdilution method. In kind it is functional. An outline of the steps:
as §1

Data set [25] relates to Acinetobacter baumannii. Briefly: Antibacterial activity against multidrug resistant Acinetobacter baumannii by broth microdilution method. In kind it is functional. Particulars: Acinetobacter baumannii. An outline of the steps:
as §1

Data set [26] in a line: Inhibition of Escherichia coli DNA topoisomerase 4 assessed as reduction in decatenation activity using kinetoplast concatenated DNA as substrate after 30 mins by picogreen dye based fluorescence assay.
Data set [27] can be described thus: Fraction unbound in mouse plasma at 1 uM by equilibrium dialysis method. In kind it is ADME, cell-free.
The test system of data set [28] is Mus musculus. Briefly: Antibacterial activity against Escherichia coli infected in cyclophosphamide treated neutropenic CD1 mouse septicemia model assessed as mouse survival at 3 mg/kg, iv dosed at 1 hr post infection followed by redosing at 5 hrs post infection measured at 96 hrs post infection relative to control. In kind it is functional. In outline: as §2

The subject of data set [29] is Mus musculus. Briefly: AUC (0 to 24 hrs) in CD1 mouse plasma at 3 mg/kg, iv by LC-MS/MS analysis. The class given is ADME, organism-based. Details: time < 24 hr, dose 3 mg/kg, route intravenous. Particulars: in vivo. An outline of the steps:
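CD-1 mice given a single 3 mg/kg iv dose (n = 3) in 3% DMSO/saline; plasma exposure measured.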

Data set [30] concerns Mus musculus. Briefly: Antibacterial activity against Escherichia coli infected in cyclophosphamide treated neutropenic CD1 mouse septicemia model assessed as mouse survival at 1.5 mg/kg, iv dosed at 1 hr post infection followed by redosing at 5 hrs post infection measured at 96 hrs post infection relative to control. The class given is functional. An outline of the steps:
as §2

Turning to `O=C(O)c1cn(C2CC2)c2cc(N3CCNCC3)c(F)cc2c1=O` [CIPROFLOXACIN], the IC50 in [1] came to 0.19 µM. The Activity entry in data set [2] and in data set [3] was “Dose-dependent effect” in each case.
As for `CCNCc1cc2cc3c(cc2n1C)CCCc1c-3[nH]c(=O)c(C(=O)O)c1O`, the MIC50 in data set [4] is 1 mg/L (≈ 2.62 µM); in [6], 1 mg/L (≈ 2.62 µM); in data set [11], 2 mg/L (≈ 5.24 µM); in data set [15] it was 1 mg/L (≈ 2.62 µM); in data set [16] it was 1 mg/L (≈ 2.62 µM); in [18], 2 mg/L (≈ 5.24 µM). The MIC50 in data set [20] is 2 mg/L (≈ 5.24 µM); in data set [21], 2 mg/L (≈ 5.24 µM); in data set [23], 1 mg/L (≈ 2.62 µM); in [24] it was 2 mg/L (≈ 5.24 µM); in data set [25] it was 2 mg/L (≈ 5.24 µM). The MIC90 stood at 1 mg/L (≈ 2.62 µM) in [4]; 1 mg/L (≈ 2.62 µM) in [6]; 16 mg/L (≈ 41.9 µM) in data set [11]; 1 mg/L (≈ 2.62 µM) in [15]; 1 mg/L (≈ 2.62 µM) in data set [16]; 16 mg/L (≈ 41.9 µM) in data set [18]. Besides, the MIC90 in [20] came out at 16 mg/L (≈ 41.9 µM); in data set [21], 16 mg/L (≈ 41.9 µM); in data set [23] it was 1 mg/L (≈ 2.62 µM); in data set [24], 16 mg/L (≈ 41.9 µM); in [25] it was 16 mg/L (≈ 41.9 µM). The MIC in data set [4] (read-out: MIC) was 0.25 to 1 mg/L (≈ 0.655 to 2.62 µM); in data set [5] it was 1.6 mg/L (≈ 4.19 µM); in data set [6] (read-out: MIC), 0.25 to 1 mg/L (≈ 0.655 to 2.62 µM); in data set [7], 1.6 mg/L (≈ 4.19 µM); in data set [8], 0.78 mg/L (≈ 2.04 µM); in data set [10] it was 0.39 mg/L (≈ 1.02 µM). The MIC is 0.25 to 32 mg/L (≈ 0.655 to 83.9 µM) in data set [11] (read-out: MIC); 6.3 mg/L in [12]; 0.39 mg/L (≈ 1.02 µM) in data set [13]; 1.6 mg/L (≈ 4.19 µM) in data set [14]; 0.25 to 1 mg/L (≈ 0.655 to 2.62 µM) in data set [16] (read-out: MIC); 0.78 mg/L (≈ 2.04 µM) in [17]. Further, the MIC in [18] (read-out: MIC) was 0.25 to 32 mg/L (≈ 0.655 to 83.9 µM); in data set [19], 1.6 mg/L (≈ 4.19 µM); in data set [20] (read-out: MIC), 0.25 to 32 mg/L (≈ 0.655 to 83.9 µM); in [21] (read-out: MIC) it was 0.25 to 32 mg/L (≈ 0.655 to 83.9 µM); in data set [23] (read-out: MIC), 0.25 to 1 mg/L (≈ 0.655 to 2.62 µM); in [25] (read-out: MIC) it was 0.25 to 32 mg/L (≈ 0.655 to 83.9 µM). For the same compound, the IC50 in [1] is 0.056 to 0.1 µM; in [22], 0.76 µM; in data set [26], 2.9 µM. Besides, the survival at 20 mg/kg in data set [9] came to 83%. In data set [27], the Fu was determined as 0.17.
Regarding `COc1c(N2C[C@@H]3CCCN[C@@H]3C2)c(F)cc2c(=O)c(C(=O)O)cn(C3CC3)c12` [MOXIFLOXACIN], the survival at 3 mg/kg in [28] amounted to 100%. Also, in data set [29], the AUC worked out at 0.64 µg·h/mL. The survival at 1.5 mg/kg in [30] came to 83%. Besides, the Fu in data set [27] worked out at 0.8.

For the origin of these results see ChEMBL document CHEMBL4190388, “Discovery and Optimization of Indolyl-Containing 4-Hydroxy-2-Pyridone Type II DNA Topoisomerase Inhibitors Active against Multidrug Resistant Gram-negative Bacteria” (J Med Chem, 2018).
